CAL PDZ FP-1 = inhibitors of human CAL PDZ peptide binding; Q9HD26; purified CAL PDZ, TMR-peptide fluorescence polarization, 1 h; inhibition, % at 24.9 µM; 0.92% of 300,000 active; AID 602252;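 active = mean inhibition of at least 30% with at least half of replicates also reaching 30%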;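 also: 0% = DMSO neutral control and 100% = excess unlabeled competitor peptide PRC23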
CAL PDZ FP-2 = human CAL PDZ-peptide interaction inhibition. 0.02% of 330,000 active. purified CAL PDZ, TMR-peptide fluorescence polarization, 1 h. Q9HD26. inhibition, % at 20 µM;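 active = highest replicate inhibition of at least 40%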;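 also: plate controls were DMSO neutral control wells for no effect and unlabeled competitor peptide control wells for full effect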
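material = purified tagged CAL PDZ domain construct (CerCALP) | buffer or medium = sodium phosphate/NaCl buffer pH 7.4 with TCEP, IgG, Thesit | reagent = TMR-labelled reporter peptide T*-PRC34 bound in PDZ groove | incubation = 1 h room-temperature incubation prior to read | measured by = fluorescence polarization (mP) | evaluation = percent inhibition from loss of millipolarization | control set = unlabelled peptide and DMSO controls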
CaV13 ICDI inh = Disruptors of the CACNA1D IQ motif to Ca2+-dependent inactivation inhibitor domain association, primary screening, Förster resonance energy transfer in intact living … | HEK cells, CFP/YFP FRET ICDI-IQ, plate reader, 10 min; percent FRET-ratio fall versus neutral wells | inhibition, % at 12.3 µM | 0.098% of 340,000 active | AID 743397;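 active = mean replicate inhibition of at least 30% and at least 1% of replicates passing that level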;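 also: 0% = median of the neutral control wells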
ARNT-TACC3 inh = ARNT/TACC3 interaction disruption | Q9Y6A5 | AlphaScreen His-ARNT PAS-B/GST-TACC3 binding, luminescence; TACC3 fragment carries E629A point mutation | inhibition, % at 9.99 µM | 0.66% of 390,000 active | AID 623870;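 active = mean inhibition of replicates at least 50% and at least half of replicates each reaching 50%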;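 also: 0% = complete ARNT plus TACC3 wells and 100% = ARNT alone without TACC3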
Starred values were filed as active, the others as inactive; ! = not active in a repeat. The list is not random: actives were taken first. Their share in the collection is about 1.2%.

Screening C[C@@H]1CN([C@H](C)CO)C(=O)c2cc(NS(=O)(=O)c3cn(C)cn3)ccc2O[C@H]1CN(C)S(=O)(=O)c1ccc(F)cc1 returned ARNT-TACC3 inh -3.0.
`Oc1ccc(/C=N/NC(=S)Nc2cccnc2)c(O)c1` gave CAL PDZ FP-1 -0.8, CAL PDZ FP-2 -1.7, CaV13 ICDI inh -5.9 and ARNT-TACC3 inh 64.8*.
`COc1ccc2oc(=O)c(-c3nc(C)cs3)cc2c1` gave CAL PDZ FP-2 -3.3, CaV13 ICDI inh -15.7 and ARNT-TACC3 inh -0.8.
O=C1c2cccc3c([N+](=O)[O-])ccc(c23)C(=O)N1Cc1cccnc1 was read as CAL PDZ FP-1 37.4*, CAL PDZ FP-2 0.7, CaV13 ICDI inh -250.3 and ARNT-TACC3 inh 0.8.
Screening O=C(CC(F)(F)F)N1C[C@H]2[C@@H](c3ccccc31)[C@@H](CO)N2C(=O)Cc1cccnc1 returned ARNT-TACC3 inh -3.1.
Screening CCCCCC(=O)NC(NC(=S)Nc1ccc(S(N)(=O)=O)cc1)C(Cl)(Cl)Cl (stereo not drawn) returned CAL PDZ FP-1 -1.6, CAL PDZ FP-2 -3.1, CaV13 ICDI inh -4.0 and ARNT-TACC3 inh -0.6.
CCC(C)(C(=O)NC1CCCCC1)N(C(=O)CC1NC(=O)NC1=O)c1c(C)n(C)n(-c2ccccc2)c1=O (stereo not drawn) was read as CAL PDZ FP-1 33.9*, CAL PDZ FP-2 -1.8, CaV13 ICDI inh -2.9 and ARNT-TACC3 inh 3.1.
For O=C(c1ccccn1)N1C[C@H]2[C@@H](c3ccccc31)[C@@H](CO)N2C(=O)C1CCCC1 the results were ARNT-TACC3 inh 24.7.
`O=S(=O)(O)c1cc(O)c(N=Nc2ccc(O)cc2O)c2ccccc12` gave CAL PDZ FP-1 8.5, CAL PDZ FP-2 2.9, CaV13 ICDI inh -7.1 and ARNT-TACC3 inh 93.5*.
For Cc1ccc(C)c(-n2cc(CNCCc3cnccn3)c(-c3ccccc3)n2)c1 the results were CAL PDZ FP-1 52.8*, CAL PDZ FP-2 -0.9, CaV13 ICDI inh -3.8 and ARNT-TACC3 inh 1.5.
Nc1ccc(Oc2cccc(Oc3ccc(N)cc3)c2)cc1 was read as CAL PDZ FP-1 38.9*, CAL PDZ FP-2 -4.0, CaV13 ICDI inh -4.9 and ARNT-TACC3 inh 1.9.
For CNC[C@H]1Oc2ncc(-c3ccc(C)cc3)cc2C(=O)N([C@@H](C)CO)C[C@H]1C the results were ARNT-TACC3 inh 27.0.
For CN1CCN(C(=O)C23CC4CC(CC(C4)C2)C3)CC1 the results were CaV13 ICDI inh -1.4.
CC(C)NC(=O)N(C)C[C@H]1Oc2ccc(NC(=O)c3ccncc3)cc2CC(=O)N([C@@H](C)CO)C[C@@H]1C was read as ARNT-TACC3 inh -0.3.
CC(C)n1cc(/C=N/Nc2ccc(C(=O)O)cc2)c2ccccc21 was read as CAL PDZ FP-1 71.4*, CAL PDZ FP-2 0.2, CaV13 ICDI inh -4.2 and ARNT-TACC3 inh -2.4.
COc1ccc(CN2C(=O)c3cccnc3C2=O)cc1S(=O)(=O)N(C)c1cccc(C)c1 was read as CAL PDZ FP-1 47.4*, CAL PDZ FP-2 0.1, CaV13 ICDI inh -14.9 and ARNT-TACC3 inh 14.9.
C[C@@H]1CN([C@H](C)CO)S(=O)(=O)c2ccc(-c3cccnc3)cc2O[C@H]1CN(C)C(=O)C1CCC1 was read as ARNT-TACC3 inh -11.9.
Screening Cc1ccc(NC(=S)Nc2ccc(OC(F)F)c(Cl)c2)cc1F returned CAL PDZ FP-1 65.7*, CAL PDZ FP-2 0.2, CaV13 ICDI inh -6.3 and ARNT-TACC3 inh 0.2.
`O=C(/C=C/c1ccccc1)NC(=S)NNC(=O)c1cnccn1` gave CAL PDZ FP-1 -4.2, CAL PDZ FP-2 -0.2, CaV13 ICDI inh -19.3 and ARNT-TACC3 inh 60.1*.
`c1ccc2c(Cn3ccnc3)c[nH]c2c1` gave CAL PDZ FP-1 -1.4, CAL PDZ FP-2 -1.1, CaV13 ICDI inh -5.3 and ARNT-TACC3 inh 1.0.
`O=C(C[C@@H]1C[C@@H]2c3cc(NC(=O)NC4CCCC4)ccc3O[C@@H]2[C@H](CO)O1)NCc1ccc(-c2ccccc2)cc1` gave ARNT-TACC3 inh -3.6.
`O=S(=O)(Nc1cccc(F)c1)c1cccc2nsnc12` gave CAL PDZ FP-1 -6.5, CAL PDZ FP-2 -0.1, CaV13 ICDI inh -2.1 and ARNT-TACC3 inh 10.5.
`CO[C@@H]1CN(C)C(=O)c2ccc(NC(=O)Nc3cc(F)ccc3F)cc2OC[C@H](C)NC[C@H]1C` gave ARNT-TACC3 inh -4.0.
Screening O=C(NC12CC3CC(CC(C3)C1)C2)c1ccc(-c2ccccc2Cl)o1 returned CAL PDZ FP-1 -3.8, CAL PDZ FP-2 -2.9, CaV13 ICDI inh -4.9 and ARNT-TACC3 inh active.
`O=C1CC(c2ccccc2)=C(c2ccccc2)C1` gave CAL PDZ FP-1 -4.1, CAL PDZ FP-2 50.2*, CaV13 ICDI inh -16.2 and ARNT-TACC3 inh 7.7.
Screening Cc1ccc2[nH]c3nc(NN)nnc3c2c1 returned CAL PDZ FP-1 -3.7, CAL PDZ FP-2 2.2, CaV13 ICDI inh -16.0 and ARNT-TACC3 inh 60.7*.
CCc1nc2ccccc2c(C(=O)Oc2cccc3cccnc23)c1C was read as CAL PDZ FP-1 -0.3, CAL PDZ FP-2 22.9, CaV13 ICDI inh -4.4 and ARNT-TACC3 inh 4.0.
Screening O=C(CCN1CCOCC1)Nc1cc(C(=O)Nc2ccccc2F)ccc1N1CC2CC(C1)c1cccc(=O)n1C2 (stereo not drawn) returned CAL PDZ FP-1 69.4*, CAL PDZ FP-2 -0.6, CaV13 ICDI inh -3.0 and ARNT-TACC3 inh -3.1.
Screening O=C(NC(N1CCOCC1)C(Cl)(Cl)Cl)c1ccc(F)cc1 (stereo not drawn) returned CAL PDZ FP-1 75.5*, CAL PDZ FP-2 0.7, CaV13 ICDI inh -5.8 and ARNT-TACC3 inh -1.0.
C[C@H]1CN([C@@H](C)CO)C(=O)c2ccccc2-c2ccccc2CO[C@@H]1CN(C)C(=O)Oc1ccccc1 was read as ARNT-TACC3 inh 0.2.
For COCCC(=O)N1CCc2c([nH]c3ccccc23)C1C(C)(C)C (stereo not drawn) the results were CAL PDZ FP-2 -1.0, CaV13 ICDI inh 6.1 and ARNT-TACC3 inh -7.0.
Screening O=C(C1CCCC1)N1[C@H](CO)[C@@H]2c3ccccc3N(S(=O)(=O)c3ccc(F)cc3)C[C@@H]21 returned ARNT-TACC3 inh 7.6.
`CCOC(=O)/C(=N\Nc1cccc(Cl)c1)Sc1nnc(-c2ccc(OC)cc2)n1C` gave CAL PDZ FP-1 -3.1, CAL PDZ FP-2 -0.5, CaV13 ICDI inh -8.3 and ARNT-TACC3 inh 45.9*.
`C[C@H](CO)N1C[C@H](C)[C@H](CN(C)C(=O)Nc2ccc(C(F)(F)F)cc2)Oc2ncc(C#C[C@@H](C)O)cc2C1=O` gave ARNT-TACC3 inh -6.8.
For CCCC(=O)Nc1ccc2c(c1)OC[C@H](C)N(Cc1ccc(-c3ccccn3)cc1)C[C@@H](C)[C@@H](OC)CN(C)C2=O the results were ARNT-TACC3 inh -2.5.
Screening Cc1cc(C)cc(NC(=O)CSc2ccc(-c3ccccn3)nn2)c1 returned CAL PDZ FP-1 -0.9, CAL PDZ FP-2 -2.7 and ARNT-TACC3 inh 11.0.
Screening CCOC(=O)c1cc2nc(OCC)nc(OCC)c2[nH]1 returned CAL PDZ FP-1 40.6*, CAL PDZ FP-2 0.1, CaV13 ICDI inh -6.4 and ARNT-TACC3 inh -19.0.

Screens deposited in PubChem by Broad Institute.
